Source: ChEMBL document CHEMBL1142636 (2000)
Activity calls are given as the source filed them.

Key:
Assay type in all cases: functional
KM12 = assay: Growth inhibition of human KM12 cells
OVACR3 = assay: Growth inhibition of human […] cells
NCI/ADR-RES = assay: Growth inhibition of human MCF7/ADR-RES cells
CAKI-1 = assay: Growth inhibition of human CAKI1 cells
LOX IMVI = assay: Growth inhibition of human LOX IMVI cells
RPMI8266 = assay: Growth inhibition of human RPMI8266 cells
NCI-H322M = assay: Growth inhibition of human NCI-H322M cells
A549 = assay: Growth inhibition of human A549 cells
TK-10 = assay: Growth inhibition of human TK10 cells
How it was run: (§1)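 Tested at the NCI in its human disease-oriented in vitro screen of 60 tumour cell lines, following the Monks et al. methods. Activity is expressed as GI50, given as log molar values.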

HOP-18 = assay: Growth inhibition of human HOP18 cells
NCI-H460 = assay: Growth inhibition of human NCI-H460 cells
NCI-H522 = assay: Growth inhibition of human NCI-H522 cells
DMS-273 = assay: Growth inhibition of human DMS273 cells
786-0 = assay: Growth inhibition of human 786-0 cells
COLO 205 = assay: Growth inhibition of human COLO205 cells
SR = assay: Growth inhibition of human SR cells; how it was run: as §1
SN12C = assay: Growth inhibition of human SN12C cells; how it was run: as §1
IGROV-1 = assay: Growth inhibition of human IGROV1 cells
BT-549 = assay: Growth inhibition of human BT549 cells
MDA-MB-231 = assay: Growth inhibition of human MDA-MB-231 cells
KM-20L2 = assay: Growth inhibition of human KM20L2 cells
M19-MEL = assay: Growth inhibition of human M19-MEL cells
HT-29 = assay: Growth inhibition of human HT29 cells
LXFL 529 = assay: Growth inhibition of human LXFL529 cells
SNB-19 = assay: Growth inhibition of human SNB19 cells; how it was run: as §1
SK-MEL-5 = assay: Growth inhibition of human SK-MEL-5 cells; how it was run: as §1
XF498 = assay: Growth inhibition of human XF498 cells; how it was run: as §1
MDA-N = assay: Growth inhibition of human MDA-N cells
NCI-H23 = assay: Growth inhibition of human NCI-H23 cells
PC-3 = assay: Growth inhibition of human PC3 cells
MDA-MB-435 = assay: Growth inhibition of human MDA-MB-435 cells
NCI-H226 = assay: Growth inhibition of human NCI-H226 cells
SK-MEL-2 = assay: Growth inhibition of human SK-MEL-2 cells; how it was run: as §1
SF-539 = assay: Growth inhibition of human SF539 cells; how it was run: as §1
Malme-3M = assay: Growth inhibition of human MALME-3M cells
HOP-92 = assay: Growth inhibition of human HOP92 cells
A498 = assay: Growth inhibition of human A498 cells
Hs-578T = assay: Growth inhibition of human HS578T cells
HOP-62 = assay: Growth inhibition of human HOP62 cells
DU-145 = assay: Growth inhibition of human DU145 cells
U-251 = assay: Growth inhibition of human U251 cells; how it was run: as §1
UO-31 = assay: Growth inhibition of human UO31 cells; how it was run: as §1
HCT-15 = assay: Growth inhibition of human HCT15 cells
HCT-116 = assay: Growth inhibition of human HCT116 cells
OVACR8 = assay: Growth inhibition of human OVACR8 cells
M14 = assay: Growth inhibition of human M14 cells
SK-OV-3 = assay: Growth inhibition of human SK-OV-3 cells; how it was run: as §1
MCF7 = assay: Growth inhibition of human MCF7 cells
ACHN = assay: Growth inhibition of human ACHN cells
HL-60(TB) = assay: Growth inhibition of human HL60(TB) cells
OVACR5 = assay: Growth inhibition of human OVACR5 cells
DLD-1 = assay: Growth inhibition of human DLD1 cells
EKVX = assay: Growth inhibition of human EKVX cells
UACC-257 = assay: Growth inhibition of human UACC257 cells; how it was run: as §1
OVACR4 = assay: Growth inhibition of human OVACR4 cells
UACC-62 = assay: Growth inhibition of human UACC62 cells; how it was run: as §1
T47D = assay: Growth inhibition of human T47D cells; how it was run: as §1
SK-MEL-28 = assay: Growth inhibition of human SK-MEL-28 cells; how it was run: as §1
DMS144 = assay: Growth inhibition of human DMS144 cells
RXF 393 = assay: Growth inhibition of human […] cells
CCRF-CEM = assay: Growth inhibition of human CCRF-CEM cells
SF-268 = assay: Growth inhibition of human SF268 cells; how it was run: as §1
HCC 2998 = assay: Growth inhibition of human HCC2998 cells
SNB-75 = assay: Growth inhibition of human SNB75 cells; how it was run: as §1
MOLT-4 = assay: Growth inhibition of human MOLT4 cells
SW-620 = assay: Growth inhibition of human SW620 cells; how it was run: as §1
SF-295 = assay: Growth inhibition of human SF295 cells; how it was run: as §1
K562 = assay: Growth inhibition of human K562 cells

Measured: Activity

COc1ccc2c([nH]c3c(O)c(-c4c(C)cc5c([nH]c6c(CC=C(C)C)c(OC)ccc65)c4O)c(C)cc32)c1CC=C(C)C
inactive: KM12 | OVACR3 | NCI/ADR-RES | CAKI-1 | LOX IMVI | RPMI8266 | NCI-H322M | A549 | TK-10 | HOP-18 | NCI-H460 | NCI-H522 | DMS-273 | 786-0 | COLO 205 | SR | SN12C | IGROV-1 | BT-549 | MDA-MB-231 | KM-20L2 | M19-MEL | HT-29 | LXFL 529 | SNB-19 | SK-MEL-5 | XF498 | MDA-N | NCI-H23 | PC-3 | MDA-MB-435 | NCI-H226 | SK-MEL-2 | SF-539 | Malme-3M | HOP-92 | A498 | Hs-578T | HOP-62 | DU-145 | U-251 | UO-31 | HCT-15 | HCT-116 | OVACR8 | M14 | SK-OV-3 | MCF7 | ACHN | HL-60(TB) | OVACR5 | DLD-1 | EKVX | UACC-257 | OVACR4 | UACC-62 | T47D | SK-MEL-28 | DMS144 | RXF 393 | CCRF-CEM | SF-268 | HCC 2998 | SNB-75 | MOLT-4 | SW-620 | SF-295 | K562

COc1cc(Cn2c3ccccc3c3cc(C)c4c(c32)C=CC(C)(CCC=C(C)C)O4)cc2c1[nH]c1ccccc12 (stereo unspecified)
inactive: KM12 | OVACR3 | NCI/ADR-RES | CAKI-1 | LOX IMVI | RPMI8266 | NCI-H322M | A549 | TK-10 | HOP-18 | NCI-H460 | NCI-H522 | DMS-273 | 786-0 | COLO 205 | SR | SN12C | IGROV-1 | BT-549 | MDA-MB-231 | KM-20L2 | M19-MEL | HT-29 | LXFL 529 | SNB-19 | SK-MEL-5 | XF498 | MDA-N | NCI-H23 | PC-3 | MDA-MB-435 | NCI-H226 | SK-MEL-2 | SF-539 | Malme-3M | HOP-92 | A498 | Hs-578T | HOP-62 | DU-145 | U-251 | UO-31 | HCT-15 | HCT-116 | OVACR8 | M14 | SK-OV-3 | MCF7 | ACHN | HL-60(TB) | OVACR5 | DLD-1 | EKVX | UACC-257 | OVACR4 | UACC-62 | T47D | SK-MEL-28 | DMS144 | RXF 393 | CCRF-CEM | SF-268 | HCC 2998 | SNB-75 | MOLT-4 | SW-620 | SF-295 | K562
